{
  "source": "paper PMC11094421",
  "about": "(Clinical Cancer Research, 2024)",
  "key": {"[1]": {"test": "Treatment-emergent adverse events, first-in-human dose-escalation study", "format": "in vivo", "procedure,_shortened": "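Safety set comprised all patients given ≥1 dose (N = 55; 5–270 mg, QD or BID schedules). TEAEs were counted from the first dose until 30 days after the last. Baseline was the last value before the first dose.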"}, "[2]": {"tested_on": "xenograft models of BRCA^mut high-grade serous ovarian cancer", "conditions": "monotherapy and combination with niraparib; cited from earlier work"}, "[3]": {"conditions": "lartesertib, niraparib, cisplatin, gemcitabine, irinotecan; preclinical; cited from earlier work"}, "[4]": {"tested_on": "circulating tumor DNA", "test": "Molecular response in plasma ctDNA", "format": "in vivo, human"}, "[5]": {"tested_on": "patients with advanced solid tumors", "test": "Objective response according to RECIST v1.1", "format": "in vivo, human", "procedure,_shortened": "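Investigator-assessed objective response per RECIST v1.1, based on change in the sum of longest diameters of target lesions. Patients received the test compound once or twice daily on continuous or intermittent schedules.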"}, "[6]": {"tested_on": "ARID1A^mut gastric cancer xenograft model", "conditions": "monotherapy; Supplementary Fig. S1; cited from earlier work"}, "[7]": {"test": "Noncompartmental PK of tuvusertib in plasma", "format": "in vivo, human"}, "[8]": {"tested_on": "ATM^mut non–small cell lung cancer (NSCLC) xenograft model", "conditions": "monotherapy; Supplementary Fig. S1; cited from earlier work"}, "[9]": {"test": "Dose-limiting toxicities, MTD and RDE", "format": "in vivo, human", "procedure,_shortened": "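Patients with metastatic or locally advanced unresectable solid tumors received test compound alone, fasting, QD from 5 mg upward, plus 2 weeks on/1 week off and 150 mg BID 4 days on/3 days off schedules. The DLT window was 21 days with a 30% target DLT rate. A Bayesian 2-parameter logistic model with overdose control and a schedule covariate gave posterior DLT probabilities (mean, percentiles). Analysis set N = 52.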"}, "[10]": {"tested_on": "immune cell subsets", "test": "Immunophenotyping of whole blood by flow cytometry", "format": "in vivo, human", "conditions": "doses ≥130 mg, on-treatment period; full recovery during treatment breaks"}},
  "data": [
    {"smiles": "Cn1cncc1-c1c(F)cncc1NC(=O)c1c(N)nn2cc(F)cnc12", "note": "[Tuvusertib]", "values": [
      {"measurement": "Anemia TEAE", "setting": "[1]; Any grade, all doses, N = 55", "result": "39 (71) n (%)"},
      {"measurement": "Constipation TEAE", "setting": "[1]; Any grade, all doses, N = 55", "result": "13 (24) n (%)"},
      {"measurement": "Fatigue TEAE", "setting": "[1]; Any grade, all doses, N = 55", "result": "22 (40.0) n (%)"},
      {"measurement": "Nausea TEAE", "setting": "[1]; Any grade, all doses, N = 55", "result": "34 (62) n (%)"},
      {"measurement": "Vomiting TEAE", "setting": "[1]; Any grade, all doses, N = 55", "result": "21 (38) n (%)"},
      {"measurement": "Anemia TEAE", "setting": "[1]; Grade ≥3, all doses, N = 55", "result": "20 (36) n (%)"},
      {"measurement": "Constipation TEAE", "setting": "[1]; Grade ≥3, all doses, N = 55", "result": "0 n (%)"},
      {"measurement": "Fatigue TEAE", "setting": "[1]; Grade ≥3, all doses, N = 55", "result": "1 (2) n (%)"},
      {"measurement": "Nausea TEAE", "setting": "[1]; Grade ≥3, all doses, N = 55", "result": "0 n (%)"},
      {"measurement": "Vomiting TEAE", "setting": "[1]; Grade ≥3, all doses, N = 55", "result": "3 (6) n (%)"},
      {"measurement": "treatment-related AE anemia", "setting": "[1]; across all dose levels", "result": 67, "unit": "%"},
      {"measurement": "treatment-related AE fatigue", "setting": "[1]; across all dose levels", "result": 38, "unit": "%"},
      {"measurement": "treatment-related AE vomiting", "setting": "[1]; across all dose levels", "result": 33, "unit": "%"},
      {"measurement": "TEAEs assessed as related to tuvusertib", "setting": "[1]; all doses", "result": 87, "unit": "%"},
      {"measurement": "abnormal ECG readings, vital signs, high-grade laboratory abnormalities", "setting": "[1]; all doses", "result": "No clinically significant abnormal ECG readings, vital signs or high-grade laboratory abnormalities were observed"},
      {"measurement": "patients who experienced at least one TEAE", "setting": "[1]; all doses", "result": 95, "unit": "%"},
      {"measurement": "Any grade ≥3 TEAE", "setting": "[1]; all doses, N = 55", "result": "26 (47) n (%)"},
      {"measurement": "Any serious TEAE", "setting": "[1]; all doses, N = 55", "result": "15 (27) n (%)"},
      {"measurement": "Grade ≥3 TEAE related to tuvusertib", "setting": "[1]; all doses, N = 55", "result": "19 (35) n (%)"},
      {"measurement": "Serious TEAE related to tuvusertib", "setting": "[1]; all doses, N = 55", "result": "3 (6) n (%)"},
      {"measurement": "TEAE leading to permanent tuvusertib discontinuation", "setting": "[1]; all doses, N = 55", "result": "3 (6) n (%)"},
      {"measurement": "TEAE leading to temporary tuvusertib discontinuation", "setting": "[1]; all doses, N = 55", "result": "26 (47) n (%)"},
      {"measurement": "TEAEs related to tuvusertib", "setting": "[1]; all doses, N = 55", "result": "48 (87) n (%)"},
      {"measurement": "Any TEAE", "setting": "[1]; all doses, N = 55, safety analysis set", "result": "52 (95) n (%)"},
      {"measurement": "constipation TEAE of any grade", "setting": "[1]; at the MTD (n = 11)", "result": 36, "unit": "%"},
      {"measurement": "nausea TEAE of any grade", "setting": "[1]; at the MTD (n = 11)", "result": 55, "unit": "%"},
      {"measurement": "vomiting TEAE of any grade", "setting": "[1]; at the MTD (n = 11)", "result": 36, "unit": "%"},
      {"measurement": "grade ≥3 TEAE anemia", "setting": "[1]; at the RDE", "result": "none seen"},
      {"measurement": "nausea TEAE of any grade", "setting": "[1]; at the RDE (n = 7)", "result": 71, "unit": "%"},
      {"measurement": "anemia TEAE of any grade", "setting": "[1]; overall", "result": 71, "unit": "%"},
      {"measurement": "fatigue TEAE of any grade", "setting": "[1]; overall", "result": 40, "unit": "%"},
      {"measurement": "grade ≥3 TEAE lymphocyte count decreased", "setting": "[1]; overall", "result": 7, "unit": "%"},
      {"measurement": "grade ≥3 TEAE neutrophil count decreased", "setting": "[1]; overall", "result": 7, "unit": "%"},
      {"measurement": "nausea TEAE of any grade", "setting": "[1]; overall", "result": 62, "unit": "%"},
      {"measurement": "grade ≥3 TEAE anemia", "setting": "[1]; overall, majority at doses ≥ MTD", "result": 36, "unit": "%"},
      {"measurement": "Grade ≥4 platelet count decreased", "setting": "[1]; reported at dose levels exceeding the MTD", "result": 4, "unit": "%"},
      {"measurement": "antitumor activity", "setting": "[2]", "result": "antitumor activity as monotherapy and in combination with the PARP inhibitor niraparib"},
      {"measurement": "synergy with other DDR-targeting treatments and DNA-damaging agents", "setting": "[3]", "result": "pronounced synergy"},
      {"measurement": "Complete MRs for any mutations", "setting": "[4]; ARID1A", "result": "2/8"},
      {"measurement": "Complete MRs for any mutations", "setting": "[4]; ATRX", "result": "2/5"},
      {"measurement": "Complete MRs for any mutations", "setting": "[4]; BRCA1/2", "result": "2/11"},
      {"measurement": "Complete MRs for any mutations", "setting": "[4]; DAXX", "result": "2/3"},
      {"measurement": "MRs by tumor type", "setting": "[4]; breast cancer, 1/3", "result": 33, "unit": "%"},
      {"measurement": "MRs by tumor type", "setting": "[4]; other tumor types, 4/21", "result": 19, "unit": "%"},
      {"measurement": "MRs by tumor type", "setting": "[4]; ovarian cancer, 5/10", "result": 50, "unit": "%"},
      {"measurement": "MRs observed (patients)", "setting": "[4]; patients treated with more than 130 mg QD, 14/37", "result": 38, "unit": "%"},
      {"measurement": "patients showing a reduction in sum of tumor diameter", "setting": "[4]; patients with MRs, 7/14", "result": 50, "unit": "%"},
      {"measurement": "patients showing a reduction in sum of tumor diameter", "setting": "[4]; patients without MRs, 8/33", "result": 24, "unit": "%"},
      {"measurement": "MRs observed (patients)", "setting": "[4]; the 10 patients who received lower doses", "result": "none"},
      {"measurement": "patients with stable disease (RECIST v1.1)", "setting": "[5]; 15 patients, all doses", "result": 27, "unit": "%"},
      {"measurement": "duration of disease stabilization", "setting": "[5]; patient with unconfirmed partial response, 150 mg BID 4 days on/3 days off", "result": 9, "unit": "months"},
      {"measurement": "antitumor activity", "setting": "[6]", "result": "antitumor activity as monotherapy"},
      {"measurement": "dose proportionality of exposure", "setting": "[7]; 5 to 270 mg", "result": "approximately dose proportional up to 180 mg QD and slightly more than proportional at higher doses"},
      {"measurement": "PK steady-state conditions achieved", "setting": "[7]; cycle 1", "result": "≤ 8", "unit": "days"},
      {"measurement": "half-life", "setting": "[7]; human, plasma, oral", "result": "1.2 to 5.6", "unit": "h"},
      {"measurement": "Tmax", "setting": "[7]; human, plasma, po", "result": "0.5 to 3.5", "unit": "h"},
      {"measurement": "antitumor activity", "setting": "[8]", "result": "antitumor activity as monotherapy"},
      {"measurement": "DLT anemia requiring blood transfusion", "setting": "[9]; 130 mg QD", "result": "1/8"},
      {"measurement": "DLT anemia requiring blood transfusion", "setting": "[9]; 150 mg BID 4 days on/3 days off", "result": "3/4"},
      {"measurement": "DLT anemia requiring blood transfusion", "setting": "[9]; 180 mg QD", "result": "3/10"},
      {"measurement": "median estimated DLT probability", "setting": "[9]; 180 mg QD continuously", "result": 23, "unit": "%"},
      {"measurement": "upper boundary of the one-sided 95% credible interval of DLT probability", "setting": "[9]; 180 mg QD continuously", "result": 37, "unit": "%"},
      {"measurement": "DLT anemia requiring blood transfusion", "setting": "[9]; 220 mg QD 2 weeks on/1 week off", "result": "2/6"},
      {"measurement": "DLT anemia requiring blood transfusion", "setting": "[9]; 270 mg QD", "result": "1/4"},
      {"measurement": "DLT upper gastrointestinal hemorrhage and decreased platelet counts (one each)", "setting": "[9]; 270 mg QD", "result": "2/4"},
      {"measurement": "patients who experienced DLTs", "setting": "[9]; as assessed by the SMC, observation period 21 days", "result": "Eleven"},
      {"measurement": "median estimated DLT probability", "setting": "[9]; intermittent 2 weeks on/1 week off schedule, no MTD formally established", "result": "< 20", "unit": "%"},
      {"measurement": "DLTs that were events of anemia requiring blood transfusion", "setting": "[9]; of eleven patients with DLTs", "result": 10},
      {"measurement": "monocytes and NK cell subsets", "setting": "[10]", "result": "Transient decreases"}
    ]}
  ]
}
